The text below walks through data of ChEMBL document CHEMBL4732089, “Novel σ antagonists designed for tumor therapy: Structure - activity relationships of aminoethyl substituted cyclohexanes” (Eur J Med Chem, 2021).

Calls of active or inactive are those of the source. The calls are words filed in the database; no cut-off is given here.

By Ki is commonly meant the equilibrium dissociation constant of an inhibitor or competing ligand from its target. Usually inhibition stands for the drop in the measured response relative to a control, in per cent. Broadly, the logD is the decadic logarithm of the distribution of all forms, ionised or not, between an organic phase and buffer at a given pH. As a reminder, the share remaining is the share of the starting amount still present when the sample was taken.

Series [1] concerns the target Sigma non-opioid intracellular receptor 1 (Cavia porcellus, UniProt Q60492). Description: Displacement of [3H]-pentazocine from sigma1 receptor in guinea pig brain membrane incubated for 120 mins by liquid scintillation counting method. In kind it is cell membranes. For orientation: Displacement assays read how much labelled ligand stays bound in the presence of the test substance.

The target of series [2] is T1, Sigma intracellular receptor 2 (Rattus norvegicus, UniProt Q5U3Y7).
T1 sequence (Q5U3Y7 whole entry): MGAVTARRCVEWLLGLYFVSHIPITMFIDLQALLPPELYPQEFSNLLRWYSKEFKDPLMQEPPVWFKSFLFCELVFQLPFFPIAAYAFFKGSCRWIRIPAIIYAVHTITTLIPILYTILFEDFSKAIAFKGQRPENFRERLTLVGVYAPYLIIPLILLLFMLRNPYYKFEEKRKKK
The experiment in a line: Displacement of [3H]-di-o-tolylguanidine from sigma2 receptor in rat liver membrane incubated for 120 mins by liquid scintillation counting method relative to control. In kind it is cell membranes. The essentials: (§1)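 Competitive binding with [3H]di-o-tolylguanidine on rat liver membranes. Single-concentration values are % inhibition of radioligand binding at 1 µM test compound. Ki values are n = 3 (±SEM), except low-affinity compounds, which were measured once.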

Series [3] concerns the target T2, Sigma intracellular receptor 2 (Rattus norvegicus) (UniProt Q5U3Y7).
T2 sequence (whole entry): T1 sequence (Q5U3Y7 whole entry)
The experiment in a line: Displacement of [3H]-di-o-tolylguanidine from sigma2 receptor in rat liver membrane at 1 uM incubated for 120 mins by liquid scintillation counting method relative to control. In kind it is cell membranes. The method, boiled down: as §1

The species named for another series is Sus scrofa. Description: Displacement of [3H]-MK-801 from NMDA receptor PCP binding site in pig brain cortex at 1 uM incubated for 150 mins by liquid scintillation counting method relative to control. In kind it is tissue-based.
The next series concerns DU-145. The experiment in a line: Antiproliferative activity against human DU145 cells assessed as reduction in cell viability at 10 uM incubated for 72 hrs by SRB assay. In kind it is functional, cell-based. The essentials: (§2)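 Cells from ATCC were grown in RPMI 1640 with 10% FBS, glutamine and penicillin-streptomycin. Seeding was 1×10^3 (lung) or 2×10^3 (prostate) cells/well. After 24 h, compounds were added at 10 µM for 72 h. Cells were fixed with 10% TCA and stained with sulforhodamine B for 30 min. Dye was solubilized in Tris base and OD read at 510 nm. Results are expressed as % of DMSO-treated cells.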
Background: In SRB staining, fixed cells bind dye roughly in proportion to their protein.

Series [4] is described as follows: Selectivity for sigma1 receptor in guinea pig brain membrane over sigma2 receptor in rat liver membrane. In kind it is cell membranes.
Series [5] is described as follows: n-octanol/aqueous buffer distribution coefficient, log D of compound at pH 7.4 by LC-MS analysis. In kind it is physicochemical. The method, boiled down:
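Micro shake-flask method using 20 mM MOPS buffer pH 7.4 and n-octanol, mutually pre-saturated for 24 h. DMSO was kept below 1%. Three buffer:octanol volume ratios (1:1, 1:2, 2:1) were each run three times (n = 9). Tubes were vortexed 2 min and centrifuged 10 min at 20 °C. The aqueous layer was quantified by LC-MS against a matrix-matched calibration, and logD calculated from that concentration.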

The nature of series [6]: Metabolic stability in mouse liver microsomes assessed as parent compound remaining measured after 90 mins in presence of NADPH.
Series [7] is described as follows: Drug metabolism in mouse liver microsomes assessed as metabolite 2-((1R,3S)-3-phenylcyclohexyl)ethanamine formation measured after 90 mins in presence of NADPH by LC-MS analysis. In kind it is ADME, Microsome. To be noted: 1.5 h. The method, boiled down:
(§3)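 Incubation with mouse liver microsomes and NADPH for 90 min at 37 °C. Metabolites were identified by LC-MS with collision-induced dissociation.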
In general terms: Microsomes from liver hold many membrane-bound enzymes, among them those of drug oxidation.

The nature of series [8]: Drug metabolism in mouse liver microsomes assessed as metabolite 4-((1S,3R)-3-(2-(benzylamino)ethyl)cyclohexyl)benzene-1,2-diol formation measured after 90 mins in presence of NADPH by LC-MS analysis. In kind it is ADME, Microsome. To be noted: 1.5 h. The essentials: as §3
Another series has as its system PC-3. The experiment in a line: Antiproliferative activity against human PC-3 cells assessed as reduction in cell viability at 10 uM incubated for 72 hrs by SRB assay. In kind it is functional, cell-based. The essentials: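 PC3 prostate cancer cells grown adherent in RPMI 1640 with 2% glutamine, 10% FBS and 1% penicillin-streptomycin. Seeded at 2 × 10^3 cells/well; compound added at 10 µM 24 h later for 72 h. Cells fixed in 10% TCA, stained with sulforhodamine B 30 min, washed with 1% acetic acid, dye solubilised in Tris base, OD read at 510 nm; viability given as % of DMSO-treated cells.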

Series [9] has as its target Sigma non-opioid intracellular receptor 1 (Rattus norvegicus) (UniProt Q9R0C9). The experiment in a line: Agonist activity at sigma1 receptor in rat PC12 cells assessed as reduction in KCl-induced Ca2+ influx at 10 nM measured after 30 mins by Fura2AM dye based fluorescence microscopic analysis. In kind it is cell-based. To be noted: PC-12. The essentials: (§4)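 Single PC12 cells loaded with 0.5 µM fura-2-AM plus 0.01% Pluronic F-127, 30 min, 37 °C, in HEPES saline pH 7.4 (138 mM NaCl, 6 mM KCl, 2 mM CaCl2). Cells were then washed 30 min and perfused. Test compounds were at 10 nM, and Ca2+ influx was triggered with KCl. Excitation was at 340/380 nm and emission at 510 nm. The F340/F380 ratio was calibrated with KD 224 nM. 10–20 cells per slide, ≥5 independent experiments.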

Series [10] shares this target. The experiment in a line: Antagonist activity at sigma1 receptor in rat PC12 cells assessed as reduction in opipramol activity by measuring increase in Ca2+-influx at 10 nM measured after 30 mins in presence of KCl by Fura2AM dye based fluorescence microscopic analysis relative to control. In kind it is cell-based. The arrangement: scale not given: the % may be the effect or the level left. The essentials:
as §4

Another series deals with CWR22R. Description: Antiproliferative activity against human 22Rv1 cells assessed as reduction in cell viability at 10 uM incubated for 72 hrs by SRB assay. In kind it is functional, cell-based. The method, boiled down: as §2
The next series relates to NCI-H358. The experiment in a line: Antiproliferative activity against human NCI-H358 cells assessed as reduction in cell viability at 10 uM incubated for 72 hrs by SRB assay. In kind it is functional, cell-based. The essentials:
as §2

Another series has as its system NCI-H441. The experiment in a line: Antiproliferative activity against human NCI-H441 cells assessed as reduction in cell viability at 10 uM incubated for 72 hrs by SRB assay. In kind it is functional, cell-based. The essentials: as §2
A further series relates to NCI-H522. Description: Antiproliferative activity against human NCI-H522 cells assessed as reduction in cell viability at 10 uM incubated for 72 hrs by SRB assay. In kind it is functional, cell-based. The essentials:
as §2

Sequence of Sigma non-opioid intracellular receptor 1 (Q60492 whole entry): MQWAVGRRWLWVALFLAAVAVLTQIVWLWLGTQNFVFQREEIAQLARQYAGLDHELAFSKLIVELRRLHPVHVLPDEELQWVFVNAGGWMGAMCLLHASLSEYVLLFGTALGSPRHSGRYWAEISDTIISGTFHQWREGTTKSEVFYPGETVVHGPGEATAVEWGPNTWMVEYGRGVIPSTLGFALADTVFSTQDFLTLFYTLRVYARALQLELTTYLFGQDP
Sequence of Sigma non-opioid intracellular receptor 1 (Rattus norvegicus) (Q9R0C9 whole entry, the tested form may be a part): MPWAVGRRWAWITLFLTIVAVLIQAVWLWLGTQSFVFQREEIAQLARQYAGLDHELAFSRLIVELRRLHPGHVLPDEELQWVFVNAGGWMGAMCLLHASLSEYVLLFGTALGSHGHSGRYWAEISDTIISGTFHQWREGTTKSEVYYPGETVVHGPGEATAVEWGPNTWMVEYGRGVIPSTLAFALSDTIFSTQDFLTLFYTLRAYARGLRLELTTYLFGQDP

For the molecule `CN(C)CC[C@H]1CCC[C@@H](c2ccccc2)C1`, the inhibition constant (Ki) worked out at 10 nM in series [1] and 156 nM in series [2].
In the same order, the values of `c1ccc(CNCC[C@@H]2CCC[C@@H](c3ccccc3)C2)cc1` [listing 1 of 2 here] are 1.8 nM and 57 nM.
Consider `NCC[C@@H]1CCC[C@@H](c2ccccc2)C1`, for which the affinity in series [1] corresponds to a Ki of 43 nM. Also, the inhibition in series [3] is 43%; in the series filed under Sus scrofa it was 15%.
Regarding `CN(C)CC[C@@H]1CCC[C@H](c2ccccc2)C1`, the Ki was determined as 14 nM in [1] and 76 nM in [2].
For `c1ccc(CNCC[C@H]2CCC[C@@H](c3ccccc3)C2)cc1`, the inhibitory constant (Ki) is 1.3 nM in series [1] and 47 nM in series [2]. Moreover, in the series with DU-145, the outcome was Active. For the same molecule, the Selectivity ratio in series [4] was 35.
For the molecule `NCC[C@H]1CCC[C@@H](c2ccccc2)C1`, in [1], affinity was put at a Ki of 138 nM. Further, the figures for the inhibition (in series [3]; in the series filed under Sus scrofa) were 24% and 14%, respectively.
Take `c1ccc(CNCC[C@@H]2CCC[C@H](c3ccccc3)C2)cc1` [listing 1 of 2 here]: the Ki in [1] was found to be 0.61 nM; in series [2], 49 nM. Moreover, the pH-dependent lipophilicity (logD) in series [5] stood at 3.23. Further, the share remaining at 1.5 h in series [6] stood at 43%. For the same molecule, the Drug metabolism result in series [7] and in series [8] was “Metabolite_Detected” throughout.
Molecule `NCC[C@@H]1CCC[C@H](c2ccccc2)C1` showed an inhibitory constant (Ki) in series [1] of 167 nM. In addition, the results for the inhibition (in [3]; in the series filed under Sus scrofa) were 38% and 11%, respectively.
Turning to `c1ccc(CNCC[C@H]2CCC[C@H](c3ccccc3)C2)cc1`, the Ki was 1.4 nM in series [1] and 46 nM in [2]. For the same molecule, the result in the series with DU-145 was inactive. Also, in series [5], the pH-dependent lipophilicity (logD) amounted to 3.34. In addition, the Selectivity ratio in [4] worked out at 35.
`NCC[C@H]1CCC[C@H](c2ccccc2)C1` displayed an inhibitory constant (Ki) in series [1] of 603 nM. The inhibition in series [3] turned out to be 60%; in the series listed under Sus scrofa, 31%.
As to `CCCN(CCC)CCc1ccc(OC)c(OCCc2ccccc2)c1`, the outcome in the series on PC-3 was Active.
For the molecule `c1ccc(CNCC[C@@H]2CCC[C@@H](c3ccccc3)C2)cc1` [listing 2 of 2 here], the result in the series on DU-145 was inactive. In series [4], the Selectivity ratio was 35.
Turning to `c1ccc(CNCC[C@@H]2CCC[C@H](c3ccccc3)C2)cc1` [listing 2 of 2 here], in the series with DU-145, the outcome was Active.
Consider `CN(C)CCC1CCCC(c2ccccc2)C1` (mixture of isomers), for which the results for the Ki in [1] and in series [2] were 4.2 nM and 115 nM, respectively. Also, in the series filed under Sus scrofa, the inhibition was 25%.
With `c1ccc(CCCCNCCC2CCCC(c3ccccc3)C2)cc1` (mixture of isomers), the Ki came out at 3 nM in [1] and 93 nM in [2]. This molecule displayed an inhibition in the series listed under Sus scrofa of 11%.
On to `c1ccc([C@@H]2CCC[C@@H](CCN3CCCC3)C2)cc1` (relative stereo), for which the inhibitory constant (Ki) was determined as 2 nM in series [1] and 33 nM in series [2]. Also, the inhibition in the series listed under Sus scrofa was 28%. The outcome in [9] was inactive. Further, the Activity in [10] (PC-12, filed as antagonist) is 100%.
For the molecule `c1ccc(CNCC[C@@H]2CCC[C@@H](c3ccccc3)C2)cc1` (relative stereo) [listing 1 of 2 here], the inhibition constant (Ki) in [1] is 2.4 nM; in [2] it was 268 nM.
Turning to `c1ccc([C@H]2CCC[C@@H](CCN3CCCC3)C2)cc1` (relative stereo), the Ki is 3.6 nM in series [1] and 61 nM in series [2]. For the same molecule, the inhibition in the series listed under Sus scrofa was 36%.
On to `c1ccc([C@H]2CCC[C@H](CCN3CCN(c4ccccc4)CC3)C2)cc1` (relative stereo), for which the figures for the Ki in series [1] and in series [2] were 13 nM and 144 nM, respectively. This molecule also had an inhibition in the series filed under Sus scrofa of 0%. Also, the result with DU-145 was inactive.
Turning to `c1ccc(CNCC[C@@H]2CCC[C@H](c3ccccc3)C2)cc1` (relative stereo) [listing 1 of 2 here], the Ki in series [1] is 1.8 nM; in series [2], 130 nM.
`c1ccc([C@H]2CCC[C@@H](CCN3CCN(c4ccccc4)CC3)C2)cc1` (relative stereo): the inhibition constant (Ki) in series [1] is 16 nM; in series [2], 118 nM. This molecule registered an inhibition in the series listed under Sus scrofa of 0%. In addition, the outcome in the series with DU-145 was inactive.
Turning to `c1ccc(CNCC[C@@H]2CCC[C@@H](c3ccccc3)C2)cc1` (relative stereo) [listing 2 of 2 here], in the series listed under Sus scrofa, the inhibition was determined as 31%. Further, the outcome in series [9] was inactive. In addition, in [10] (PC-12, filed as antagonist), the Activity was 100%.
`c1ccc(CNCC[C@@H]2CCC[C@H](c3ccccc3)C2)cc1` (relative stereo) [listing 2 of 2 here]: the inhibition in the series filed under Sus scrofa turned out to be 11%. Further, the result in series [9] and in series [10] (PC-12) was inactive. The result in the series on DU-145, with PC-3, in the series with CWR22R, in the series with NCI-H358, with NCI-H441 and in the series with NCI-H522 was Active.
